Data published in ChEMBL document CHEMBL2413051, “Antibacterial activity of quinoxalines, quinazolines, and 1,5-naphthyridines” (2013).
In brackets after ≈: the same amount, converted by molar mass. Activity calls are given as the source filed them. No cut-off for these calls is given here.

How the values were obtained:
[1] = target: T1, Cell division protein FtsZ (Staphylococcus aureus) (UniProt P0A031); assay: Stimulation of purified Staphylococcus aureus FtsZ polymerization at 40 ug/ml by microtiter plate based light-scattering assay in presence of 10 mM depolymerizing agent GDP
T1 sequence (whole entry): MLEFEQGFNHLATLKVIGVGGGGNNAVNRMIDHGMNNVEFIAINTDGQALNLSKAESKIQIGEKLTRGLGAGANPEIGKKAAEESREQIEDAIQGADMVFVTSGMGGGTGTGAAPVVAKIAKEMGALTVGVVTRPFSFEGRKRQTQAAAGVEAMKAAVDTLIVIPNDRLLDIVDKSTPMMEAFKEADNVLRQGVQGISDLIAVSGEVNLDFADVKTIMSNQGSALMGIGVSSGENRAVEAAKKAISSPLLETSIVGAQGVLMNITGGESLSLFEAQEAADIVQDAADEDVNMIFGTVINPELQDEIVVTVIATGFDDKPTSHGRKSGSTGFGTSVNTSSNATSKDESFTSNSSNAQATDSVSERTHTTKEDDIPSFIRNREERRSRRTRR

Enterococcus faecalis [2] = assay: microbe, parasite or virus in culture; format: functional; conditions: ATCC 51575
Enterococcus faecalis [3] = assay: microbe, parasite or virus in culture; format: functional; conditions: ATCC 19433
Staphylococcus aureus [4] = assay: microbe, parasite or virus in culture; format: functional; conditions: ATCC 33591
Staphylococcus aureus [5] = assay: microbe, parasite or virus in culture; format: functional; conditions: 8325-4
Enterococcus faecalis [6] = assay: Ratio of MBC to MIC for vancomycin-resistant Enterococcus faecalis ATCC 51575; format: functional
Procedure, shortened: (§1)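 Ratio of MBC to MIC, both in µg/mL. MIC was found by CLSI broth microdilution as the lowest concentration giving ≥90% growth inhibition. MBC was found by a previously described method. Per CLSI, a ratio of 1–2 is read as bactericidal and ≥8 as bacteriostatic.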

Enterococcus faecalis [7] = assay: Bactericidal activity against vancomycin-resistant Enterococcus faecalis ATCC 51575; format: functional
Staphylococcus aureus [8] = assay: Ratio of MBC to MIC for methicillin-sensitive Staphylococcus aureus 8325-4; format: functional
Staphylococcus aureus [9] = assay: Bactericidal activity against methicillin-resistant Staphylococcus aureus ATCC 33591; format: functional
[10] = target: T1, Cell division protein FtsZ (Staphylococcus aureus); assay: Stimulation of purified Staphylococcus aureus FtsZ polymerization at 40 ug/ml by microtiter plate based light-scattering assay
Staphylococcus aureus [11] = assay: Bactericidal activity against methicillin-sensitive Staphylococcus aureus 8325-4; format: functional
Procedure, shortened: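 MBC against MSSA strain 8325-4, determined per a previously described method; paired MIC by CLSI broth microdilution, MIC being lowest concentration giving ≥90% growth inhibition.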

[12] = target: T1, Cell division protein FtsZ (Staphylococcus aureus); assay: Stimulation of purified Staphylococcus aureus FtsZ polymerization at 80 ug/ml by microtiter plate based light-scattering assay
Staphylococcus aureus [13] = assay: Ratio of MBC to MIC for methicillin-resistant Staphylococcus aureus ATCC 33591; format: functional; procedure, shortened: as §1

Row | SMILES | Activity [1] | MIC (Enterococcus faecalis [2]) | MIC (Enterococcus faecalis [3]) | MIC (Staphylococcus aureus [4]) | MIC (Staphylococcus aureus [5]) | Ratio (Enterococcus faecalis [6]) | MBC (Enterococcus faecalis [7]) | Ratio (Staphylococcus aureus [8]) | MBC (Staphylococcus aureus [9]) | Activity [10] | MBC (Staphylococcus aureus [11]) | Activity [12] | Ratio (Staphylococcus aureus [13])
1 | c1ccc2nccnc2c1 [QUINOXALINE] | Active | > 64 µg/mL | > 64 µg/mL | > 64 µg/mL | > 64 µg/mL |  |  |  |  |  |  |  | 
2 | Cc1onc(-c2ccccc2)c1C(=O)N[C@@H]1C(=O)N2[C@@H]1SC(C)(C)[C@@H]2C(=O)O [OXACILLIN] |  | > 64 µg/mL | 8 µg/mL (≈ 19.9 µM) | > 64 µg/mL | 0.06 µg/mL (≈ 0.149 µM) |  |  |  |  |  |  |  | 
3 | CC(C)(C)c1cccc(-c2cnc3ccccc3n2)c1 | Active | > 64 µg/mL | > 64 µg/mL | > 64 µg/mL | > 64 µg/mL |  |  |  |  |  |  |  | 
4 | C[n+]1cc(-c2cccc(-c3ccccc3)c2)nc2ccccc21.[I-] | Active | 8 µg/mL | 8 µg/mL | 0.5 µg/mL | 0.5 µg/mL | 8 | 64 µg/mL | 8 | 4 µg/mL | inactive | 4 µg/mL |  | 
5 | CC(C)(C)c1ccc(-c2ncnc3c(CNC(=N)N)cccc23)cc1 | Active | 32 µg/mL (≈ 96 µM) | 32 µg/mL (≈ 96 µM) | 8 µg/mL (≈ 24 µM) | 4 µg/mL (≈ 12 µM) | 2 | 64 µg/mL (≈ 192 µM) | 2 | 16 µg/mL (≈ 48 µM) |  | 8 µg/mL (≈ 24 µM) | Active | 
6 | COC(=O)c1cc(-c2ccc(C(C)(C)C)cc2)cc(-c2c[n+](C)c3ccccc3n2)c1.[I-] | Active | 4 µg/mL | 4 µg/mL | 1 µg/mL | 1 µg/mL |  |  |  |  |  |  |  | 
7 | C[n+]1cc(-c2ccccc2)nc2ccccc21.[I-] | Active | > 64 µg/mL | 32 µg/mL | 8 µg/mL | 4 µg/mL |  |  |  |  |  |  |  | 
8 | CC(C)(C)c1ccc(-c2cc(C(=O)NCCN)cc(-c3cnc4ccccc4n3)c2)cc1 | Active | 8 µg/mL (≈ 18.8 µM) | 8 µg/mL (≈ 18.8 µM) | 4 µg/mL (≈ 9.42 µM) | 4 µg/mL (≈ 9.42 µM) |  |  |  |  |  |  |  | 
9 | CC(=N)NCc1cccc2c(-c3ccc(C(C)(C)C)cc3)ncnc12 | Active | 64 µg/mL (≈ 193 µM) | 64 µg/mL (≈ 193 µM) | 64 µg/mL (≈ 193 µM) | 32 µg/mL (≈ 96.3 µM) |  |  |  |  |  |  |  | 
10 | Fc1cccc(-c2cnc3ccccc3n2)c1 | Active | > 64 µg/mL | > 64 µg/mL | > 64 µg/mL | > 64 µg/mL |  |  |  |  |  |  |  | 
11 | C[n+]1cc(-c2ccc(C(C)(C)C)cc2)nc2ccccc21.[I-] | Active | 16 µg/mL | 16 µg/mL | 1 µg/mL | 0.5 µg/mL | 4 | 64 µg/mL | 16 | 16 µg/mL |  | 8 µg/mL |  | 
12 | CC[C@H]1OC(=O)[C@H](C)[C@@H](O[C@H]2C[C@@](C)(OC)[C@@H](O)[C@H](C)O2)[C@H](C)[C@@H](O[C@@H]2O[C@H](C)C[C@H](N(C)C)[C@H]2O)[C@](C)(O)C[C@@H](C)C(=O)[C@H](C)[C@@H](O)[C@]1(C)O [ERYTHROMYCIN] |  | > 64 µg/mL | 1 µg/mL (≈ 1.36 µM) | > 64 µg/mL | 0.13 µg/mL (≈ 0.177 µM) |  |  |  |  |  | 32 µg/mL (≈ 43.6 µM) |  | 
13 | COC(=O)c1cc(-c2ccc(C(C)(C)C)cc2)cc(-c2cnc3ccccc3n2)c1 | Active | > 64 µg/mL | > 64 µg/mL | > 64 µg/mL | > 64 µg/mL |  |  |  |  |  |  |  | 
14 | CC(C)(C)c1ccc(-c2cc(C(=O)NCCO)cc(-c3cnc4ccccc4n3)c2)cc1 | Active | > 64 µg/mL | > 64 µg/mL | > 64 µg/mL | > 64 µg/mL |  |  |  |  |  |  |  | 
15 | CC(C)(C)c1ccc(-c2cnc3c(CNC(=N)N)cccc3n2)cc1 | Active | 16 µg/mL (≈ 48 µM) | 8 µg/mL (≈ 24 µM) | 4 µg/mL (≈ 12 µM) | 4 µg/mL (≈ 12 µM) | 1 | 16 µg/mL (≈ 48 µM) | 1 | 8 µg/mL (≈ 24 µM) | Active | 4 µg/mL (≈ 12 µM) |  | 2
16 | CCC[C@@H]1C[C@@H](C(=O)N[C@@H]([C@H]2O[C@H](SC)[C@H](O)[C@@H](O)[C@H]2O)[C@H](C)Cl)N(C)C1 [CLINDAMYCIN] |  | > 64 µg/mL | 2 µg/mL (≈ 4.71 µM) | > 64 µg/mL | 0.03 µg/mL (≈ 0.0706 µM) |  |  |  |  |  |  |  | 

Row | SMILES | Activity [1] | MIC (Enterococcus faecalis [2]) | MIC (Enterococcus faecalis [3]) | MIC (Staphylococcus aureus [4]) | MIC (Staphylococcus aureus [5]) | Ratio (Enterococcus faecalis [6]) | MBC (Enterococcus faecalis [7]) | Ratio (Staphylococcus aureus [8]) | MBC (Staphylococcus aureus [9]) | Activity [10] | MBC (Staphylococcus aureus [11]) | Activity [12] | Ratio (Staphylococcus aureus [13])
17 | C[n+]1cc(-c2cc(C(N)=O)cc(-c3ccc(C(C)(C)C)cc3)c2)nc2ccccc21.[I-] | Active | 4 µg/mL | 4 µg/mL | 2 µg/mL | 2 µg/mL |  |  |  |  |  |  |  | 
18 | c1ccc(-c2cccc(-c3cnc4ccccc4n3)c2)cc1 | Active | > 64 µg/mL | > 64 µg/mL | > 64 µg/mL | > 64 µg/mL |  |  |  |  |  |  |  | 
19 | CC(C)(C)c1ccc(-c2cccc3c(CNC(=N)N)ncnc23)cc1 | Active | > 64 µg/mL | > 64 µg/mL | 64 µg/mL (≈ 192 µM) | 16 µg/mL (≈ 48 µM) |  |  |  |  |  |  |  | 
20 | C[n+]1cc(-c2cc(C(=O)NCCO)cc(-c3ccc(C(C)(C)C)cc3)c2)nc2ccccc21.[I-] | Active | 8 µg/mL | 8 µg/mL | 4 µg/mL | 4 µg/mL |  |  |  |  |  |  |  | 
21 | CC(C)(C)c1ccc(-c2ccnc3c(CN)ccnc23)cc1 | Active | > 64 µg/mL | > 64 µg/mL | > 64 µg/mL | > 64 µg/mL |  |  |  |  |  |  |  | 
22 | CN[C@H](CC(C)C)C(=O)N[C@H]1C(=O)N[C@@H](CC(N)=O)C(=O)N[C@H]2C(=O)N[C@H]3C(=O)N[C@H](C(=O)N[C@H](C(=O)O)c4cc(O)cc(O)c4-c4cc3ccc4O)[C@H](O)c3ccc(c(Cl)c3)Oc3cc2cc(c3O[C@@H]2O[C@H](CO)[C@@H](O)[C@H](O)[C@H]2O[C@H]2C[C@](C)(N)[C@H](O)[C@H](C)O2)Oc2ccc(cc2Cl)[C@H]1O [VANCOMYCIN] |  | > 64 µg/mL | 1 µg/mL (≈ 0.69 µM) |  |  |  |  |  | 4 µg/mL (≈ 2.76 µM) |  | 1 µg/mL (≈ 0.69 µM) |  | 
23 | CC(C)(C)c1ccc(-c2cnc3ccccc3n2)cc1 | Active | > 64 µg/mL | > 64 µg/mL | > 64 µg/mL | > 64 µg/mL |  |  |  |  |  |  |  | 
24 | C[n+]1cc(-c2cccc(F)c2)nc2ccccc21.[I-] | Active | 32 µg/mL | 32 µg/mL | 4 µg/mL | 2 µg/mL |  |  |  |  |  |  |  | 
25 | c1ccc(-c2cnc3ccccc3n2)cc1 | Active | > 64 µg/mL | > 64 µg/mL | > 64 µg/mL | > 64 µg/mL |  |  |  |  |  |  |  | 
26 | CC(C)(C)c1ccc(-c2ncnc3c(CN)cccc23)cc1 | Active | 64 µg/mL (≈ 220 µM) | 64 µg/mL (≈ 220 µM) | 64 µg/mL (≈ 220 µM) | 32 µg/mL (≈ 110 µM) |  |  |  |  |  |  |  | 
27 | CC(C)(C)c1ccc(-c2ccnc3c(CNC(=N)N)ccnc23)cc1 | Active | 64 µg/mL (≈ 192 µM) | 32 µg/mL (≈ 96 µM) | 8 µg/mL (≈ 24 µM) | 8 µg/mL (≈ 24 µM) | 1 | 64 µg/mL (≈ 192 µM) | 1 | 16 µg/mL (≈ 48 µM) |  | 8 µg/mL (≈ 24 µM) | Active | 2
28 | CC(C)(C)c1ccc(-c2cc(C(N)=O)cc(-c3cnc4ccccc4n3)c2)cc1 | Active | > 64 µg/mL | > 64 µg/mL | > 64 µg/mL | > 64 µg/mL |  |  |  |  |  |  |  | 
29 | C[n+]1cc(-c2cccc(C(C)(C)C)c2)nc2ccccc21.[I-] | Active | 16 µg/mL | 8 µg/mL | 2 µg/mL | 2 µg/mL | 4 | 64 µg/mL | 8 | 16 µg/mL | inactive | 16 µg/mL |  | 
30 | CN(C)[C@@H]1C(O)=C(C(N)=O)C(=O)[C@@]2(O)C(O)=C3C(=O)c4c(O)cccc4[C@@](C)(O)[C@H]3C[C@@H]12 [TETRACYCLINE] |  | > 64 µg/mL | 0.5 µg/mL (≈ 1.13 µM) | 64 µg/mL (≈ 144 µM) | 0.06 µg/mL (≈ 0.135 µM) |  |  |  |  |  |  |  | 
31 | C[n+]1ccnc2ccccc21.[I-] | Active | > 64 µg/mL | > 64 µg/mL | > 64 µg/mL | 32 µg/mL |  |  |  |  |  |  |  | 
32 | CC(C)(C)c1cccc(-c2cnc3c(CNC(=N)N)cccc3n2)c1 | Active | 16 µg/mL (≈ 48 µM) | 8 µg/mL (≈ 24 µM) | 4 µg/mL (≈ 12 µM) | 4 µg/mL (≈ 12 µM) | 2 | 32 µg/mL (≈ 96 µM) | 1 | 8 µg/mL (≈ 24 µM) | Active | 4 µg/mL (≈ 12 µM) |  | 2
